One data set concerns HCT-116. Nature of the data set: Cytotoxicity in human HCT-116 cells assessed as reduction in cell viability incubated for 72 hrs by MTS assay. In kind it is functional, cell-based. Particulars: HCT-116, 72 h. Summed up:
(§1)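 Cells seeded at 5 × 10^3 cells/well, kept overnight at 37 °C, then exposed to inhibitors at various concentrations for 72 h. Viability read with a freshly mixed PMS (0.92 mg/mL) : MTS (2 mg/mL) reagent at 1:19, incubated 3 h at 37 °C, A490 measured. […] Triplicate; mean ± SD.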
Background: Formazan colour is commonly taken as a measure of viable cells.

The subject of another data set is MDA-MB-231. Description: Cytotoxicity in human MDA-MB-231 cells assessed as reduction in cell viability incubated for 72 hrs by MTS assay. As to conditions: MDA-MB-231, 72 h. Type of data set: functional, cell-based. Summed up: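 Triple-negative breast cancer line seeded at 5 × 10^3 cells/well, held overnight at 37 °C, then exposed to inhibitor over a concentration range for 72 h. Viability read out with a fresh 1:19 mix of PMS (0.92 mg/mL) and MTS (2 mg/mL), incubated 3 h at 37 °C, A490 measured.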

The subject of another data set is A549. Description: Cytotoxicity in human A549 cells assessed as reduction in cell viability incubated for 72 hrs by MTS assay. In kind it is functional, cell-based. As to conditions: A549, 72 h. Summed up: as §1
Data set [1] addresses T1, beta-catenin-B-cell lymphoma 9 protein complex (Homo sapiens, UniProt P35222).
T1 sequence (P35222 whole entry): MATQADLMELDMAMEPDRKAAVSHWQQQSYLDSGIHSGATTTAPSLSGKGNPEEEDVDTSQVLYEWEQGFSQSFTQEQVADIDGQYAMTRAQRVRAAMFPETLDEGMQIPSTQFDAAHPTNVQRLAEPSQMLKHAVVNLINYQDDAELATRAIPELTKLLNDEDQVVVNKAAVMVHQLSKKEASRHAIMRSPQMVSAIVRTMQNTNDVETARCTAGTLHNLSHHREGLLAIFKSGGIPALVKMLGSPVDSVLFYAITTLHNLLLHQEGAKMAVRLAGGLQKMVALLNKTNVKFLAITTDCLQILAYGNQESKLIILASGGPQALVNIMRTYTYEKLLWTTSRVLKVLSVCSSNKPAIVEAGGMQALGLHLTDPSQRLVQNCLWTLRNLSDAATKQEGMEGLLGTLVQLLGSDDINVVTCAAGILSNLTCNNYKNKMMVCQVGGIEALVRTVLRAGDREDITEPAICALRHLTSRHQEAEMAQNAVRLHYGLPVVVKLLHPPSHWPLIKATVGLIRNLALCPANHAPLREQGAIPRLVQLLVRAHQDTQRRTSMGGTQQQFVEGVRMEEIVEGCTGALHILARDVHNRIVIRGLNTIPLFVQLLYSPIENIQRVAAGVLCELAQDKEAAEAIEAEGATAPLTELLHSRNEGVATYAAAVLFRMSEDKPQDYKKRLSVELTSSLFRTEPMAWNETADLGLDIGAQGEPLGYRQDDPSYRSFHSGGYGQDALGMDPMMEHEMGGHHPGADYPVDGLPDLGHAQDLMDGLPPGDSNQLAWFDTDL
T1 sequence (O00512 whole entry): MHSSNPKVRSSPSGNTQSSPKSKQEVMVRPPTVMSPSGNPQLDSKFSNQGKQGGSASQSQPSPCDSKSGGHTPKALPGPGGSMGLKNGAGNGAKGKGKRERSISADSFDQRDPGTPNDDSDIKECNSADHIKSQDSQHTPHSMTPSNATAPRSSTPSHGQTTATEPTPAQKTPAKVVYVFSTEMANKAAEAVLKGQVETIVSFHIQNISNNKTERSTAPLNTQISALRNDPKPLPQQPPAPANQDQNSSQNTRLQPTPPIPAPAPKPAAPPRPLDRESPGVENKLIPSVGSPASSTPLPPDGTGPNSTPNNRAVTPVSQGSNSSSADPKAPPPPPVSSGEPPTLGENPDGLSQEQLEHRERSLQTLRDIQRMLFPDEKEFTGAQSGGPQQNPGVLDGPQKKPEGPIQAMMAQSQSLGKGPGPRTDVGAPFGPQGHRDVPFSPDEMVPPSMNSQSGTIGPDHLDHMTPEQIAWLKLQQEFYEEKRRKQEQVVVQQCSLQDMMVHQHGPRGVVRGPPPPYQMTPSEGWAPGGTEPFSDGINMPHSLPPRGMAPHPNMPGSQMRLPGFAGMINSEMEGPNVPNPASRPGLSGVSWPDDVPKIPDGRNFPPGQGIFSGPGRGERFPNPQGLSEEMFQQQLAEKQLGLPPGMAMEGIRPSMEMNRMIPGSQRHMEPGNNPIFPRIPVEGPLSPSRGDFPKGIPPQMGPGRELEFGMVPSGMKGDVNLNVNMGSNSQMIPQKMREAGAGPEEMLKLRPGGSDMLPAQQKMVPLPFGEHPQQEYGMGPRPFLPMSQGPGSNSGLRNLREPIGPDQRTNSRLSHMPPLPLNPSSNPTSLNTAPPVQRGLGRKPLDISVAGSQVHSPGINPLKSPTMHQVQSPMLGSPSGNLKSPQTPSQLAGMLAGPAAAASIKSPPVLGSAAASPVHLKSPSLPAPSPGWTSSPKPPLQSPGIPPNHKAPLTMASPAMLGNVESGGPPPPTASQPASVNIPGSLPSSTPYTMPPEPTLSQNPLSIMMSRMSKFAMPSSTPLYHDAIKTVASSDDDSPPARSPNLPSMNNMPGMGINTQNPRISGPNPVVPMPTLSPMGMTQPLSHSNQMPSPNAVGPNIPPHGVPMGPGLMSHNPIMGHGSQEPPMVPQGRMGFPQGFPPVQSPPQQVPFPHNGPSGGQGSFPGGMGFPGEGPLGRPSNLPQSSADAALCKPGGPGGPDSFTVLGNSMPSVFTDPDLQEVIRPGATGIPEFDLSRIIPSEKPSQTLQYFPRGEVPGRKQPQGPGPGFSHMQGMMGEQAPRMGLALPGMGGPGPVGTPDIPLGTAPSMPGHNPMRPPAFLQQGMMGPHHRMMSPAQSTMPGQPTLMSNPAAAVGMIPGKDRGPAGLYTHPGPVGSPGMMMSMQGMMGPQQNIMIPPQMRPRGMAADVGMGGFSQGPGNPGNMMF
Nature of the data set: Inhibition of protein interaction between beta-catenin (unknown origin)/BCL9 in human SW480 cells transfected with beta-catenin assessed as reduction in Wnt/beta-catenin transactivation incubated for 24 hrs by Wnt-responsive TOP-Flash luciferase reporter assay. In kind it is cell-based. (A reporter such as luciferase makes a cellular process visible.)

The next data set has as its system SW480. Description: Cytotoxic activity in human SW480 cells at 50 to 100 uM incubated for 4 hrs by LDH release assay. Type of data set: cell-based. Particulars: sw480, 4 h, dose 50-100 µM. Summed up: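 SW480 cells were seeded at 2 × 10^4 cells/well and kept overnight at 37 °C. They were then exposed to a range of inhibitor concentrations for 4 h. LDH in the culture supernatant was measured with a diagnostic kit by absorbance at 490 nm. Percent cytotoxicity was calculated from experimental release against maximum release, with background subtracted. Run in triplicate.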
For orientation: Release of lactate dehydrogenase indicates damage to the cell membrane.

Data set [2] deals with beta-catenin-B-cell lymphoma 9 protein complex (Homo sapiens) (UniProt P35222+O00512). Nature of the data set: Inhibition of protein interaction between beta-catenin (unknown origin)/BCL9 in human HEK293 cells transfected with beta-catenin assessed as reduction in Wnt/beta-catenin transactivation incubated for 24 hrs by Wnt-responsive FOP-Flash luciferase reporter assay.

Structures are written as SMILES. Active and inactive are the calls of the source. No cut-off for these calls is given here.

With `Cl.Cl.O=C(Nc1ccc(O[C@H]2CCNC2)c(-c2ccc(F)cc2)c1)c1ccc(O[C@H]2CCNC2)c(-c2ccc3ccsc3c2)c1`, the IC50 – broadly, the point on the concentration scale where inhibition reaches its midpoint – in the data set with HCT-116 is 7.5 µM; in the data set with MDA-MB-231, 2.8 µM; in the data set on A549 it was 9.4 µM; in data set [1], 1.2 µM. Besides, in the data set on SW480, the Activity entry was “Toxic”. In addition, the inhibition result in data set [2] was “Active”.

`Cl.Cl.O=C(Nc1ccc(O[C@H]2CCNC2)c(-c2ccc(F)cc2)c1)c1ccc(O[C@H]2CCNC2)c(-c2ccc(F)c(F)c2)c1`: the IC50 in data set [1] was determined as 2.9 µM. Besides, the Activity result with SW480 was “Toxic”. Besides, in data set [2], the inhibition result is “Active”.

For `Cc1cc(F)ccc1-c1cc(NC(=O)c2ccc(O[C@H]3CCNC3)c(-c3ccc(F)c(F)c3)c2)ccc1O[C@H]1CCNC1.Cl.Cl`, the IC50 came to 5.6 µM in the data set on HCT-116, 4.1 µM with MDA-MB-231, 10 µM in the data set with A549 and 2 µM in data set [1]. Moreover, the Activity entry in the data set on SW480 is “Toxic”. Besides, the inhibition result in data set [2] is “Active”.

Turning to `Cl.Cl.O=C(Nc1ccc(O[C@H]2CCNC2)c(-c2ccc(F)cc2)c1)c1cnc(O[C@H]2CCNC2)c(-c2ccc(F)c(F)c2)c1`, the IC50 with HCT-116 was 8.7 µM; in the data set with MDA-MB-231, 3.6 µM; with A549, 26 µM; in data set [1], 5.9 µM. For the same molecule, the Activity entry with SW480 is on record as “Toxic”. In data set [2], the inhibition result was “Active”.

For the molecule `Cl.Cl.O=C(Nc1ccc(O[C@H]2CCNC2)c(-c2ccc(F)cc2)c1)c1ccc(O[C@H]2CCNC2)c(-c2ccc3cc(F)ccc3c2)c1`, the IC50 turned out to be 5.6 µM in the data set on HCT-116, 2.1 µM in the data set on MDA-MB-231, 3.7 µM in the data set with A549 and 12 µM in data set [1]. Also, in the data set on SW480, the Activity result is given as “Toxic”. Moreover, the inhibition result in data set [2] was “Active”.

For `Cl.Cl.O=C(Nc1ccc(O[C@H]2CCNC2)c(-c2ccc(F)cc2)c1)c1ccc(O[C@H]2CCNC2)c(C2CCC(C(F)(F)F)CC2)c1` (stereo partly drawn), the IC50 in the data set on HCT-116 is 5.6 µM; in the data set with MDA-MB-231, 2.3 µM; with A549, 4.8 µM; in data set [1], 10 µM. Further, in the data set with SW480, the Activity entry is recorded as “Toxic”. For the same molecule, the inhibition entry in data set [2] was “Active”.

As to `Cl.Cl.O=C(Nc1ccc(O[C@@H]2CCNC2)c(-c2cccc(-c3nn[nH]n3)c2)c1)c1ccc(O[C@H]2CCNC2)c(-c2ccc(F)c(F)c2)c1`, the IC50 in the data set on HCT-116 was 55 µM; in the data set on MDA-MB-231, 73 µM; with A549, more than 400 µM; in data set [1] it was 25 µM. Besides, the inhibition result in data set [2] was “inactive”.

These data come from ChEMBL document CHEMBL4680104, “Structure-Based Optimization of Small-Molecule Inhibitors for the β-Catenin/B-Cell Lymphoma 9 Protein-Protein Interaction” (J Med Chem, 2018).
